# Published values pooled from the literature.
# DCLK3: Serine/threonine-protein kinase DCLK3 (DCLK3, Homo sapiens, UniProt Q9C098)
# BDKRB1: B1 bradykinin receptor (BDKRB1, Homo sapiens, UniProt P46663)
# mraY: mraY (Staphylococcus aureus, UniProt Q2FZ93)
SMILES,target,assay,system,setting,measurement,value
C[C@]1(O)CCCN(c2nc(Nc3ccc(S(=O)(=O)N[C@H]4CC[C@H](CN5CCN(c6ccc(C7CCC(=O)NC7=O)cc6F)CC5)CC4)cc3Cl)ncc2C(F)(F)F)C1 (stereo partly drawn),DCLK3,"binding, competition with immobilised ligand",,1 µM,remaining binding,52%
COc1ccc2oc(-c3ccc4nc(N)oc4c3)c/c(=N\c3ccccc3NC(=O)CCN)c2c1,"Mitogen-activated protein kinase kinase kinase 8 (MAP3K8, Homo sapiens, UniProt P41279)",binding,,1 µM,remaining binding,104%
Cc1cc(S(=O)(=O)N[C@H]2CC[C@H](CN3CCN(c4ccc(C5CCC(=O)NC5=O)cc4F)CC3)CC2)ccc1Nc1ncc(C(F)(F)F)c(N2CCC[C@](C)(O)C2)n1 (stereo partly drawn),"Aurora kinase C (AURKC, Homo sapiens, UniProt Q9UQB9)","binding, competition with immobilised ligand",,1 µM,remaining binding,50%
Cc1cc(-c2ccnc3[nH]cc(F)c23)cc(F)c1[C@@]1(O)[C@H](C)CN(C(=O)CN)C[C@@H]1C,"Rho-associated protein kinase 1 (ROCK1, Homo sapiens, UniProt Q13464)","enzyme activity, inhibitor",,0.1 µM,remaining activity,13.5%
C1=C/COCc2cc(ccc2OCCN2CCCC2)Nc2nccc(n2)-c2cccc(c2)COC/1,"Receptor-type tyrosine-protein kinase FLT3 (FLT3, Homo sapiens, UniProt P36888, R834Q)",binding,,0.1 µM,remaining binding,17%
CCN1/C(=C/C(C)=O)Sc2ccc(F)cc21,BDKRB1,"ligand displacement, radioligand",,10 µM,inhibition,0%
CCCCCCC#Cc1cncc(-c2nnc(SCc3ccc([N+](=O)[O-])cc3)n2CCCN)c1,mraY,"cell-free assay, inhibitor",,250 µM,inhibition,82%
CNS(=O)(=O)c1ccc(Nc2ncc(C(F)(F)F)c(N3CCC[C@](C)(O)C3)n2)c(C)c1,DCLK3,"binding, competition with immobilised ligand",,1 µM,remaining binding,41%
NC/C(=C\F)COc1cccc(Cn2c(=S)[nH]c(=O)c3[nH]cnc32)c1,BDKRB1,"ligand displacement, radioligand",,10 µM,inhibition,< 50%
CCCCCCC#Cc1cncc(-c2nnc(SCc3cc([N+](=O)[O-])cc([N+](=O)[O-])c3)n2CCOC2OC(CN)C(O)C2O)c1 (stereo not drawn),mraY,"cell-free assay, inhibitor",,250 µM,inhibition,> 80%
N#Cc1ccc(NC(=O)Nc2ccccc2)cc1,"Testis-specific serine/threonine-protein kinase 1 (TSSK1B, Homo sapiens, UniProt Q9BXA7)","cell-free assay, competition with immobilised ligand",,25 µM,remaining binding,83%
CCCCC(=O)Nc1ccc(-c2ccc3ncn(CCC)c(=O)c3c2)cn1,"Serine/threonine-protein kinase SIK1 (SIK1, Homo sapiens, UniProt P57059)","binding, competition with immobilised ligand",,0.5 µM,remaining binding,79%
CCCC[C@H](NC(=O)[C@H](Cc1c[nH]c2ccccc12)N(C)C(=O)C1(O)C[C@H](O)[C@@H](NC(C)=O)[C@H]([C@H](O)[C@H](O)CO)O1)C(=O)N[C@@H](CC(=O)O)C(=O)N[C@@H](Cc1cccc(Br)c1)C(N)=O (stereo partly drawn),"Gastrin/cholecystokinin type B receptor (CCKBR, Homo sapiens, UniProt P32239)","β-arrestin recruitment, agonist",HTLA,,Emax,102%
CCCCCCC#Cc1cncc(-c2nnc(SCc3cc([N+](=O)[O-])cc([N+](=O)[O-])c3)n2C2CCNCC2)c1,mraY,"cell-free assay, inhibitor",,250 µM,inhibition,> 80%
C[C@]1(O)CCCN(c2nc(Nc3ccc(S(=O)(=O)N[C@H]4CC[C@H](CN5CCN(c6ccc(C7CCC(=O)NC7=O)cc6F)CC5)CC4)cc3F)ncc2C(F)(F)F)C1 (stereo partly drawn),"BMP-2-inducible protein kinase (BMP2K, Homo sapiens, UniProt Q9NSY1)","binding, competition with immobilised ligand",,1 µM,remaining binding,74%
